Measured values published in ChEMBL document CHEMBL4138188, “Eurycomalactone Inhibits Expression of Endothelial Adhesion Molecules at a Post-Transcriptional Level” (J Nat Prod, 2017).
Calls of active or inactive are those of the source. The calls are words filed in the database; no cut-off is given here.

Tests used:
Homo sapiens [1] = species: Homo sapiens; experiment: Inhibition of de novo protein synthesis in HUVECtert at 2 to 5 uM after 30 mins by Click-iT OPP/Alexa fluor 488 picolyl azide reagent based flow cytometry; format: functional
In short: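 HUVECtert (1 × 10^6 cells in tubes) exposed 30 min to agent (2 or 5 μM; cycloheximide 1−35 μM) or vehicle, then 20 μM OPP 30 min; fixed, permeabilised, Alexa 488 click-labelled in Tris buffer pH 7.4; FL-1 flow cytometry relative to control; n = 3, one-way ANOVA/Dunnett.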

[2] = biological target: T1, NF-kappa-B inhibitor alpha (Homo sapiens) (UniProt P25963); experiment: Inhibition of IkappaBalpha phosphorylation level in TNFalpha-stimulated HUVECtert at 2 uM pretreated for 30 mins followed by TNFalpha stimulation measured after 5 to 15 mins by Western blot analysis
T1 sequence (whole entry): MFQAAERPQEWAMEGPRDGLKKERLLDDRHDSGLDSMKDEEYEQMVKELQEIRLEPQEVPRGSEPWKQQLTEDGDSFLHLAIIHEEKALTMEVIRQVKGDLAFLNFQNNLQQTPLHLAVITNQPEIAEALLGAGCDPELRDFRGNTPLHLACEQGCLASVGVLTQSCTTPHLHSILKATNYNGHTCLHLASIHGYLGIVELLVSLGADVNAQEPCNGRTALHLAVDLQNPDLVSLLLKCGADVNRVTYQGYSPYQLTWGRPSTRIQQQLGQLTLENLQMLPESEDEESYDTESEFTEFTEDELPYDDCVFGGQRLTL
In short: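 HUVECtert on gelatin-coated dishes pretreated with 2 μM agent or 0.1% DMSO, then TNFα 10 ng/mL; p-IKKα/β, p-IκBα and total IκBα immunoblotted at 5 or 15 min post-stimulation, actin loading control; means ± SD, n = 3, one-way ANOVA/Dunnett.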

[3] = Effect on basal E-selectin expression level in HUVECtert at 0.5 to 10 uM incubated for 30 mins by flow cytometry; format: ADME; settings: human, 0.5 h
In short: (§1)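 Unstimulated HUVECtert treated with 0.5−10 μM test agent without TNFα; surface VCAM-1, ICAM-1 or E-selectin stained with FITC-labelled antibodies and read by flow cytometry.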

Homo sapiens [4] = species: Homo sapiens; experiment: Reduction in cyclin D1 level in HUVECtert at 2 uM by Western blot analysis; format: functional; settings: TDE = time-dependent effect
In short: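 HUVECtert treated with 1 μM cycloheximide, 2 μM agent, vehicle, or left untreated for a time course; cyclin D1 or survivin by Western blot, actin loading control; means ± SD of three blots, one-way ANOVA/Dunnett versus untreated.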

Homo sapiens [5] = species: Homo sapiens; experiment: (§2) Inhibition of NF-kappaB in HUVECtert assessed as reduction in TNFalpha-induced ICAM-1 expression level pretreated for 30 mins followed by TNFalpha stimulation measured after 18 hrs by flow cytometry
In short: (§3)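 FITC-antibody surface staining, flow cytometry; expression relative to TNFα-stimulated control. Parthenolide 10 μM as positive control; means ± SD, n = 3, one-way ANOVA/Dunnett versus vehicle.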

[6] = as §2; set-up: species or system Homo sapiens; in short: as §3
[7] = biological target: Transcription factor p65 (Homo sapiens) (UniProt Q04206); experiment: Inhibition of TNFalpha-stimulated NF-kappaB p65 nuclear translocation in HUVECtert nuclear extracts at 2 uM pretreated for 30 mins followed by TNFalpha stimulation measured after 1 hr by Western blot method
In short: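 Cells grown 48 h, pretreated 30 min with 2 μM or 0.1% DMSO, then TNFα 10 ng/mL for 1 h. Hypotonic NP40 lysis gave cytosol; nuclei extracted in 420 mM NaCl HEPES buffer pH 7.5. Nuclear p65 by Western blot, lamin loading control, tubulin/lamin verifying fractions; n = 3.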

Homo sapiens [8] = species: Homo sapiens; experiment: Inhibition of NF-kappaB in HUVECtert assessed as reduction in cyclin D1 mRNA expression level at 2 uM measured up to 240 mins by qRT-PCR analysis
In short: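 HUVECtert incubated without TNFα with 2 μM agent, 1 μM cycloheximide or 0.1% DMSO for 0.5−4 h; cyclin D1 mRNA by qRT-PCR, 2−ΔΔCt analysis.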

Homo sapiens [9] = species: Homo sapiens; experiment: Inhibition of NF-kappaB in HUVECtert assessed as reduction in TNFalpha-induced VCAM-1 mRNA expression level at 0.5 uM pretreated for 30 mins followed by TNFalpha stimulation measured after 4 hrs by qRT-PCR analysis
Homo sapiens [10] = species: Homo sapiens; experiment: Inhibition of NF-kappaB in HUVECtert assessed as reduction in TNFalpha-induced ICAM-1 mRNA expression level at 0.5 to 5 uM pretreated for 30 mins followed by TNFalpha stimulation measured after 4 hrs by qRT-PCR analysis
[11] = biological target: Transcription factor p65 (Homo sapiens) (UniProt Q04206); experiment: Inhibition of NF-kappaB p65 binding to DNA consensus in TNFalpha-stimulated HUVECtert at 2 uM pretreated for 30 mins followed by TNFalpha stimulation measured after 1 hr […]
Homo sapiens [12] = species: Homo sapiens; experiment: Inhibition of NF-kappaB in HUVECtert assessed as reduction in TNFalpha-induced VCAM-1 mRNA expression level at 5 uM pretreated for 30 mins followed by TNFalpha stimulation measured after 4 hrs by qRT-PCR analysis
[13] = Effect on basal ICAM-1 expression level in HUVECtert at 0.5 to 10 uM incubated for 30 mins by flow cytometry; format: ADME; settings: human, 0.5 h; in short: as §1
Homo sapiens [14] = species: Homo sapiens; experiment: Inhibition of NF-kappaB in HUVECtert assessed as reduction in TNFalpha-induced E-selectin mRNA expression level at 0.5 to 5 uM pretreated for 30 mins followed by TNFalpha stimulation measured after 2 hrs by qRT-PCR analysis

Transcription factor p65 (Homo sapiens), sequence (Q04206 whole entry): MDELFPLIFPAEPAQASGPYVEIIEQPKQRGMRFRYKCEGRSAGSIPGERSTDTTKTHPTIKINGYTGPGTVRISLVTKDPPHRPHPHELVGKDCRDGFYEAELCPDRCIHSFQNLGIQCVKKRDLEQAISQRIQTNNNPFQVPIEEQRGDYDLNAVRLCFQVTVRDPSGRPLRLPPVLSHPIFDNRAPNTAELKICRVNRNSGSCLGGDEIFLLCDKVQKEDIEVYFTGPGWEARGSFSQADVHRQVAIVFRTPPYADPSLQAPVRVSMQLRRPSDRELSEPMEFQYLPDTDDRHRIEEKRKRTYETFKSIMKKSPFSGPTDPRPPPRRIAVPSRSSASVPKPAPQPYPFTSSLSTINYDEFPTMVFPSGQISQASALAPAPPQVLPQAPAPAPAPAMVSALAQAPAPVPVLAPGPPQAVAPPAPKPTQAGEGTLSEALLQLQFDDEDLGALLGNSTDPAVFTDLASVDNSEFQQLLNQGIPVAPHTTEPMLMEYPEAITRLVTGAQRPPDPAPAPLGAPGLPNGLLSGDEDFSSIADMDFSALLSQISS

In the case of `CC1=CC(=O)[C@@H](O)[C@@]2(C)[C@H]1CC(=O)[C@@]1(C)[C@H]3C(=O)O[C@H]([C@@H]3C)[C@H](O)[C@@H]12` [EURYCOMALACTONE], the inhibition (Homo sapiens [1]) is reported as “Active”, the inhibition [2] is reported as “inactive” and the Activity [3] is reported as “Non-Toxic”. The Activity (Homo sapiens [4]) was “Tde”, the inhibition (Homo sapiens [5]) was “Dose-dependent effect” and the IC50 [6] was 580 nM. For the same compound, the inhibition [7] was “inactive”, the inhibition (Homo sapiens [8]) was “inactive” and the inhibition (Homo sapiens [9]) was “inactive”. The inhibition (Homo sapiens [10]) was “inactive”, the inhibition [11] was “inactive” and the inhibition (Homo sapiens [12]) was “Active”. The Activity [13] was “Non-Toxic” and the inhibition (Homo sapiens [14]) was “inactive”.
